Laboratory results as given in the EternaBench riboswitch data.

Tested on: MS2 coat protein
Test: apparent Kd, MS2 coat protein; higher = weaker binding; RNA-MaP array; FMN 200 µM where present
Method in brief: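 Designs were transcribed by stalled E. coli RNA polymerase on Illumina sequencing-chip clusters. They were titrated with SNAP-549-labelled MS2 coat protein from 0.7 or 1.5 nM, doubling to 3 µM, without and then with constant ligand. Buffer: 100 mM Tris-HCl pH 7.5, 80 mM KCl, 4 mM MgCl2, BSA, DTT, yeast tRNA, Tween-20. Green signal was normalised to red-channel RNA signal and control-cluster median Fmax. Apparent Kd is the median of filtered per-cluster binding-curve fits.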

[1] = designed as: ON switch for flavin mononucleotide, no ligand
[2] = ligand present: flavin mononucleotide, designed as: ON switch for flavin mononucleotide
[3] = designed as: OFF switch for flavin mononucleotide, no ligand
[4] = ligand present: flavin mononucleotide, designed as: OFF switch for flavin mononucleotide

Sequence | apparent Kd [1] [µM] | apparent Kd [2] [µM] | apparent Kd [3] [µM] | apparent Kd [4] [µM]
AAUGGGCAGCAGAAGGCAUGUCAACGGACAUGAGGAUCACCCAUGUAGUAUAGCCGAAAGGCACAUGAGGAUAUGCUGCCCUAA | 0.0194 | 0.00514 | – | –
CUUUUGUCAGGAUAUGAGUAGUAGAACAAUAGUACUACUACUCAGAAGGGACAUGAGGAUCACCCAUGUUCCUC | – | – | 0.0166 | 0.0505
AUCAGCUCAUCAGGAUAUACAUCACUGCUUCGGCAGUGUAUUAAGAUCACAUGAGGAUCACCCAUGUAGAAGGGAUGAGCUGAU | – | – | 0.0327 | 0.347
ACAUGAGGAUCACCCAUGUUCACAUAGGAUAUUGAUUUUAUUGGUUUUAGAAUAGUUAUUAAGCUCAAGAAGGAUGCCAGUUGU | 0.0124 | 0.00997 | – | –
AAGUAUAGAGGAUAUACAUAGAUACAGAUUCAUGUAGAACUACAUGAGGAUCACCCAUGUAGAAGGCUAUACUA | – | – | 0.0302 | 0.159
AUAAGUCGAGGAUAUACGGGAUGCUAGCGAAAGCUAGCAUAACAUGAGGAUCACCCAUGUAGAAGGCGACAAUA | – | – | 0.0562 | 0.104
ACAUGUUUUACAGGAUAUGUUAUACAAUAAACAAUCAGUUAUUAUGAUUUUACAGAAGGGUAUACAUGAGGAUCACCCAUGUUA | – | – | 0.023 | 0.0191
GAAAACUGAGGAUAUACUUUGGGAAAAGAAAAGAUGAUGUUACAUGAGGAUCACCCAUGUAGAAGGCAGAAAAA | – | – | 0.0259 | 0.036
UUGUUAUAUGUAGGAUAUGCAUAUUAUUAUUAUGCAGAAGGACAUGAGGAUCACCCAUGUAUAUUAUUAUUAUAUGUUAUAUAU | – | – | 0.0238 | 0.0298
GCACAUGAUACAGGAUAUGUUUUGGAUUUUAUAUUCAGUUAUAUAAUAUUUACAGAAGGGUAUACAUGAGGAUCACCCAUGUGC | – | – | 0.0611 | 0.0308
GGAUCACGAGGAUAUCGAUUUUAGUACAUGAGGAUCACCCAUGUUGUCCAGGUCUCGAUUCGAGAAGGCGUGAUUC | – | – | 0.0367 | 0.0592
CCGGAAACGGGUAGCUGACAUGAGGAUCACCCAUGUGUUUCACAGGAUAUGGAUCCUAAUUGGAUCCAGAAGGGUGUCAGCUAC | 1.04 | 0.157 | – | –
AAGUAAGGAGGAUAUACGUCAUAGACCGCAAUAUGUCAUAGACAUGAGGAUCACCCAUGUAGAAGGCUUUAACA | – | – | 0.0347 | 0.0262
CAAAAGGAAGGAUAUACAUGUUAAUUAUCCGAAGAUGUCGUACAUGAGGAUCACCCAUGUAGAAGGUCCAAAAC | – | – | 0.0303 | 0.0787
GGAUAGGACAGAGGAUAUACGUGCUAGAGAUACUAGCAAAAUUUCCUCACAUGAGGAUCACCCAUGUAGAAGGCUGUCCUGUCG | – | – | 0.0171 | 0.354
UUCUUUCCUCAUGUACAUGAGGAACAUGAGGAUCACCCAUGUAGAAGGAUUUCCCUUAAAUUAAAAUAGGAUAUACAUAUAUUU | – | – | 0.0279 | 0.0247
GGCUCCGCUCGAGGAUAUAGCUGCAUGUAGUGUCCUGAGGCACAUGAGGAUCACCCAUGUGUAGGCUAGAAGGCGACGGAAGCU | – | – | 0.142 | 0.176
GCACUUAAAAUUGAACCGUUUCGAACAUGAGGAUCACCCAUGUAGGAUAUGCUAAAAGUUGUGAUGCAGAAGGACAAUAAGUGC | – | – | 0.00682 | 0.00667
GGAAAUCAUGUAGGAUAUGCAUGGCGAAGCUACGCAGAAGGACAUGAGGAUCACCCAUGUUAAAGCUACCGAGUUCGGUGGCAA | – | – | 0.18 | 0.148
GGAUAGGACAGAGGAUAUACGUGCUAGAAAUACUAGCAAAAUUUCCUCACAUGAGGAUCACCCAUGUAGAAGGCUGUCCUAUCG | – | – | 0.0145 | 0.542
UGCAUGUAAGGAUAUGCAUCCGCCAACGAACCGGCGGCACAGCAGAAGGUACAUGAGGAUCACCCAUGUGUCCC | – | – | 0.0348 | 0.195
UGAUUGCGUGUUAGGAUAUGGUUUGGUGUUUCGGGCUAGAAGGGACAUGAGGAUCACCCAUGUAACUGGCGGGU | – | – | 0.0549 | 0.0677
AUAUGUGUCGAGAAGGGCUCACGUAACGGAACAGCAGGAUAUCGACAUGAGGAUCACCCAUGUCGGAACGAACGGAUCUUUACU | – | – | 0.00722 | 0.00853
AAUUAGGUCACAGGAUAUACUACAUCCAAUGCAGUAGAAGGGUGACACAUUCUGUGCAGACAUGAGGAUCACCCAUGUAACCAC | 0.0116 | 0.00639 | – | –
UGUGGGAGCAGAGGAUAUUACAUGAGGAUCACCCAUGUAUGAACCAAUAGCUGGAAACAGCAAUGUAAGAAGGCUGCUCCGACA | – | – | 0.013 | 0.165
CGCUGUCACGCAGGAUAUGCAUUGGAUUACAAUGCAGAAGGGCGAUUACAUGAGGAUCACCCAUGUGUAGACAGUGAAGAAGAG | 0.3 | 0.0423 | – | –
AAGUAGGGAGGAUAUACAUAGAUACAGAUUCGUGUAGAACUACAUGAGGAUCACCCAUGUAGAAGGCCCUAAUA | – | – | 0.0181 | 0.0416
ACAUGCAUUCGAGGAUAUCGGUGAUUAAUUCUACGAGAAGGCGAUUUAAGAUAUAUUGUUUUAGACAUGAGGAUCACCCAUGUA | 0.029 | 0.0232 | – | –

Sequence | apparent Kd [1] [µM] | apparent Kd [2] [µM] | apparent Kd [3] [µM] | apparent Kd [4] [µM]
CAGCGAUAGCUAAAGUAUCUAUCAGAGGAUAUUCAUGAAACAUGAGGAUCACCCAUGUGAAACUGGGAGAAGGCUGAUAGAUAG | – | 0.00592 | – | –
GGAAAACAUGAGGAUCACCCAUGUGAGGAUAUCGAUGUCCAAAGGAAAGUGCGGGACUCGAGAAGGCACUUGGA | – | – | 0.0454 | 0.039
UAAGUUGAGGAGAAGGGAGCACAUGAGGAUCACCCAUGUGGUCCUUUGUGCUCAGGAUAUCCAUGGAGCUCCGUCGCGUUCCAU | – | – | 0.00449 | 0.00332
UUAUUGGUAGUGAGGAUAUCGGUUUGAUAGAUAUUCGAGAAGGCACAUGAGGAUCACCCAUGUAAGAUUGGGAA | – | – | 0.201 | 0.196
UUAAGUCAUGUAGGAUAUCCGAGGCGAAGCGUUGGAGAAGGACAUGAGGAUCACCCAUGUUCUAGCGUCUGAGUACAGAUGCAG | – | – | 0.0295 | 0.0947
GUAGUACAUGAGGAUCACCCAUGUGUAGAAGCAUGAGGAUAUGUCAGUCCAUGAAAAACGAUAGAAGGCAUGGUGA | 0.178 | 0.176 | – | –
CGGAUGUCAGGAUAUCGUGCAUACAACGAAAGUUCUAUGUGCGAGAAGGGACAUGAGGAUCACCCAUGUUAACG | – | – | 0.0595 | 0.25
GCAUCCUGGUAGAAGGGACAUCGGCUGGUAAGCAUCAUCUCCUUCUCACAUGAGGAUCACCCAUGUCAGGAUAUACCAGGACGC | – | – | 0.0123 | 0.0421
UAUUUUUAUGUAAGGAUAUGGGUUUGGUUGCGGGCUUAGAAGGUACAUGAGGAUCACCCAUGUAUAAUGUGCGU | – | – | 0.0296 | 0.0305
AUUAUUUAGUGAGGAUAUACAGAUUAUGAGUUUGUAGAAGGCACUUUCCUCAGGACAUGAGGAUCACCCAUGUGUUAAUAAGAU | – | – | 0.0897 | 0.316
GCCAGGAUGUAAGGAUAUGCUGAGGAUAACUCAGCAGAAGGUACAUGAGGAUCACCCAUGUAAUCCUAAUAAUAAUAACCUGGC | – | – | 0.0115 | 0.0174
GGUUUGGGAGGAUAUGGCUUGAAUGACAUGAGGAUCACCCAUGUAAGUGGAUCUUCCGGGCCAGAAGGCUCGGGCC | – | – | 0.0638 | 0.136
GUAGAGUCAGGAUAUACGAGAUCGAAAGAUCAGUAAUCCUCACAUGAGGAUCACCCAUGUAGAAGGGACUCUAC | – | – | 0.0234 | 0.344
CGGUCGAUGUAAGGAUAUCGACUGGAAUACAGUCGAGAAGGUACAUGAGGAUCACCCAUGUAAUCCAAUAAUAAAUAACGACCG | – | – | 0.0126 | 0.0225
GGUGCGUAUGUGAGGAUAUGCUGGUCCUUGGAUCGGCAGAAGGCACAUGAGGAUCACCCAUGUGGUGUCGUACA | – | – | 0.411 | 0.0347
AAUAAGUGAGGAUAUACGUCUGGACCCGGGAGGGCUAUAUAACAUGAGGAUCACCCAUGUAGAAGGCACAAUAA | – | – | 0.0139 | 0.0159
GUAACAUGAGGAUCACCCAUGUAUAGAACACUCAAUAGAUUUGAGGAUAUAGUGGAAUUUACACACUAGAAGGCAGUGGGUGCA | 0.181 | 0.253 | – | –
AACAGCUCGUCAGGAUAUAUUAUAAUAAUACGGCAGUUUGUACAUGAGGAUCACCCAUGUUGUAUGUAGAAGGGACGAGCUGAA | – | – | 0.00986 | 0.00891
CAGACGUCAGGAUAUCUGAUGUCUAACUUCGGUUAGACAUCAGAGAAGGGACAUGAGGAUCACCCAUGUCUGAA | – | – | 0.0254 | 0.0236
GUUAUUUAUGUAGGAUAUGCGAGGCGAGCCUGAGCAGAAGGACAUGAGGAUCACCCAUGUAUUGCGGUUUGUGUUCAGAUCGCU | – | – | 0.0179 | 0.0256
UGUUGUAUUACAGGAUAUCUAUUGUUUUUAAUUAGAGAAGGGUAUUCACAUGAGGAUCACCCAUGUAUAUACGAGGAAGUUGUG | 0.0505 | 0.0534 | – | –
UAAAUACAUGAGGAUCACCCAUGUCAAAAGACAUGAGGAUAUGUACAGUCUUCGGUCUGUACAGAAGGCAUGAAUA | 0.464 | 0.035 | – | –
CUCCGGCGUGUAGGAUAUGGAUCCGAUUAGGAUCCAGAAGGACAUGAGGAUCACCCAUGUACAUGUAAACAGUCAUCACCGGAG | – | – | 0.00624 | 0.00699
AGCAGACGAGGAUAUAGAUUUGUUGACAUGAGGAUCACCCAUGUGAUCGAUCUAUUAUAUUUAGAAGGUGUCUGCU | – | – | 0.0129 | 0.0135
GCACUGGAUGUAGGAUAUCAGGACGAUAAGUCCUGAGAAGGACAUGAGGAUCACCCAUGUAAACUCAACCAGUGCUAUAAUAUA | – | – | 0.0152 | 0.0228
UUACCUCAUGAGAAGGACAUGAGGAUCACCCAUGUAGGAUAUCAUGGGUCAGUGGAAUUGAAUCUUCGGAUUCAAUAACUCUAU | 0.114 | 0.0345 | – | –
UCUUUGUGAGGAUAUCAGUAGUAAAUAAAUAAAAUUACUACUGAGAAGGCACAUGAGGAUCACCCAUGUUCCUU | – | – | 0.0121 | 0.0244
